sEH activator: activators of human soluble epoxide hydrolase | P34913 | purified human sEH enzymatic activity, activator screen | activation, % at 2 µM | 0.04% of 91,000 active; in the data active means activation above about 37%
Target sequence (P34913 whole entry, looked up): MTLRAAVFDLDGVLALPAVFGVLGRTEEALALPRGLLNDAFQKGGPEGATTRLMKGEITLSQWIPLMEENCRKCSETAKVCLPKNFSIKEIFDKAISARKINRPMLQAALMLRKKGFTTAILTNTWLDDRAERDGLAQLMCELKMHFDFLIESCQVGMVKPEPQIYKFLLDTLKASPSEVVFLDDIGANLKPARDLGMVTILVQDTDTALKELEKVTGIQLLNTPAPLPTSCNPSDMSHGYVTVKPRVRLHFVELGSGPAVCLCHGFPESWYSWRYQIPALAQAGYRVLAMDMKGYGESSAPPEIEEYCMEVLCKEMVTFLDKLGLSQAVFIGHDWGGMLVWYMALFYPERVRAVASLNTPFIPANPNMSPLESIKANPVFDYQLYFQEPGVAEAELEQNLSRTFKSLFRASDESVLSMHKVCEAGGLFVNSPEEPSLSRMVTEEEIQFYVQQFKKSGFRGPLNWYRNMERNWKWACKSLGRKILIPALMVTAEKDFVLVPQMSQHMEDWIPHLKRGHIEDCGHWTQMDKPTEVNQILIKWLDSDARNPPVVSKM
sEH inhibitor: inhibitors of human soluble epoxide hydrolase. P34913. inhibition, % at 2 µM. 0.34% of 91,000 active. recombinant human sEH enzymatic activity assay; in the data active means inhibition above about 80%
AP ELISA ortho: alternative pathway complement inhibition, orthogonal assay | 0.08% of 62,000 active | Human serum alternative complement pathway, LPS-coated ELISA, C3 deposition; tested in compound mixtures | inhibition, % at 5 µM | AID 1235;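 active means inhibition above 30% in each of the two pooled mixtures holding the compound, so the lower value exceeds 30%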
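Test system: human serum complement alternative pathway, C3 deposition onto LPS / Medium: Mg2+-EGTA GVB++ buffer containing human serum at 1:15 dilution / Probe or stimulus: Plate-bound LPS / Times: 1 h at 37 °C / Signal: ELISA with HRP anti-human C3 antibody, TMB substrate, absorbance 450 nm / Measure: percent inhibition / Repeats: two pool placements per compound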
BAP1 inh: human BAP1 deubiquitinase inhibition; 0.48% of 72,000 active; calls only at 20 µM; Q92560; recombinant BAP1, Ub-AMC hydrolysis fluorescence kinetic; stronger effect = lower value;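 active means activity remaining at or below 50% of control, provided the compound also passes the data quality filters; inactive means the rest, including low values that fail the filters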
BAP1 inh conf: BAP1 (human) enzyme inhibition, confirmed | % of control activity, % at 20 µM | shares compounds with BAP1 inh | 8% of 310 active | purified BAP1, Ub-ethyl ester hydrolysis, HPLC; stronger effect = lower value;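 active means percent of control activity at or below 60%; inconclusive means HPLC trace unusable from injection failure or solvent front hiding peaks; inactive means the rest, plus ubiquitin peak ratio over a set limit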
Hits are given with their value; – = inactive; ? = inconclusive; · = not tested or not shown; + = active, no number. Compounds with a hit are over-represented: about 0.57% of the library has one in this group of screens.

SMILES	sEH activator	sEH inhibitor	AP ELISA ortho	BAP1 inh	BAP1 inh conf
Cc1cc(C)c2cc(C#N)c(SCC(=O)NCc3ccco3)nc2c1	–	–	–	·	·
O=C(Nc1nc(-c2cccs2)cs1)c1ccc(S(=O)(=O)N2CCCCC2)cc1	–	–	–	+	–
O=C(Cc1ccc(Cl)cc1)N1CCN(c2ccc([N+](=O)[O-])cc2)CC1	·	·	·	–	·
Cc1nc(/N=C\N(C)C)sc1C(=O)Nc1ccccc1	–	–	–	–	·
O=C(O)CCC(=O)Nc1cccc(NC(=O)c2ccc(Br)cc2)c1	·	·	·	–	·
CC(C)Cn1c2c(c(O)c(C(=O)Nc3nccs3)c1=O)CCCC2	·	·	–	+	–
Cc1ccc(Cl)cc1NC(=O)COc1cc(C)c(Cl)c(C)c1	·	·	·	–	·
COc1nc2c(C)cccc2cc1-c1noc(-c2ccco2)n1	–	–	–	+	–
COc1ccc(C2C(C(C)=O)=C(C)N=c3s/c(=C\c4cc(C)n(C)c4C)c(=O)n32)c(OC)c1 (stereo not given)	–	–	–	–	·
COc1ccccc1N1CCN(C(=O)CSc2nc(-c3ccco3)cc(C(F)(F)F)n2)CC1	–	–	–	+	–
Cc1cccc2cc(CN(Cc3cccs3)Cc3nnnn3Cc3ccccc3)c(=O)[nH]c12	–	–	–	+	–
CC(C)(C)n1nnnc1CN1CCC(NC(=O)NC2CCCCC2)CC1	–	97	–	–	·
CC(O)C(=O)C12CC3CC(CC(C3)C1)C2 (stereo not given)	·	·	·	–	·
Cc1cccc(C)c1NC(=O)Cn1nnc(-c2ccc(N3CCOCC3)cc2)n1	–	–	–	+	–
O=C(NCc1ccccc1)c1c[nH]c2ccc(S(=O)(=O)Nc3ccc4c(c3)OCCO4)cc2c1=O	–	–	–	+	?
CCCCCCn1c(SCCCC)nc2c1c(=O)[nH]c(=O)n2C	–	–	–	+	–
CCn1c(=O)c(C(=O)NCCc2ccccc2)c(O)c2ccccc21	–	–	–	+	–
COc1ccc(N(CC(=O)Nc2ccc(OC)c(Cl)c2)S(=O)(=O)c2c(C)noc2C)cc1	·	·	–	–	·
CCSC1=C(C#N)C2(CCCC2)C(C#N)=C(N)N1	–	–	–	–	·
COC(=O)c1ccc(NC(=O)CSc2nnc(COc3ccc4c(c3)CCCC4)o2)cc1	–	–	–	+	–
CCN(CC)c1nc(OCCNC(=O)Nc2ccccc2)nc(N(CC)CC)n1	–	–	·	·	·
Clc1ccc(C2Nc3ccccc3-n3cccc32)cc1 (stereo not given)	–	–	–	+	–
CCCCCCn1c(SCCOC)nc2c1c(=O)[nH]c(=O)n2C	·	·	–	–	·
Cc1nc(Nc2cccc(C(F)(F)F)c2)nc2c1C(=O)CC(C)C2 (stereo not given)	–	–	–	+	–
Cc1ccc2[nH]c(=O)c(CN(Cc3ccc4c(c3)OCO4)Cc3nnnn3Cc3ccco3)cc2c1	–	–	–	+	–
SMILES	sEH activator	sEH inhibitor	AP ELISA ortho	BAP1 inh	BAP1 inh conf
COc1ccc([N+](=O)[O-])cc1N1C(=O)C2C3C=CC(CC3)C2C1=O (stereo not given)	·	·	·	–	·
COc1ccc(OC)c(NC(=O)c2cc(-c3ccc(C)cc3O)n[nH]2)c1	–	–	–	+	–
CCCCCSc1nc2c(cnn2-c2ccccc2)c(=O)[nH]1	–	–	–	+	–
CCOC(=O)c1c(C)oc2c1cc(O)c1ccccc12	–	–	–	+	–
Cc1ccc(N(CC(=O)NC2CCCCC2)C(=O)c2ccc(C)s2)cc1	–	81	·	·	·
CSC1=C(C#N)C2(CCCC2)C(C#N)=C(N)N1	–	–	–	+	–
O=C(Nc1cccnc1)C1(c2ccccc2)CCCC1	–	–	–	–	·
NC(=O)c1cc2c(ccc3ccccc32)oc1=Nc1cccc2ccccc12	·	·	·	–	·
Cc1cc(NS(=O)(=O)c2ccc(NC(=O)c3cnc4scc(C)n4c3=O)cc2)nc(C)n1	·	·	–	+	–
CN1CC=C2C(C#N)=C(N)C(C#N)(C#N)C(CCc3ccccc3)C2C1 (stereo not given)	·	·	–	–	·
COCCn1nnnc1C(c1cc2ccc(C)cc2[nH]c1=O)N(Cc1ccco1)Cc1cccs1 (stereo not given)	·	·	–	+	–
Cc1cccc(-c2cc3nc4c(c(N5CCOCC5)n3n2)CCCC4)c1	–	–	–	+	–
C=CCc1ccccc1OCCn1ccnc1	–	–	–	+	–
CC(C)(C)c1ccc(S(=O)(=O)N2CCN(C(c3ccccc3)c3ccccc3)CC2)cc1	·	·	·	–	·
Cc1ccc(C(=O)COC(=O)c2ccccc2Sc2ccc([N+](=O)[O-])cc2)cc1	·	·	·	–	·
COC(=O)c1ccccc1NC(=O)c1sc(=S)n(C)c1N	–	–	–	+	51
CCN1C(=O)c2cccc3c(NC(=O)c4ccc(Cc5ccccc5)cc4)ccc1c23	·	·	·	–	·
O=C(NCc1ccc(F)cc1)C1CCN(C(=O)NCc2ccccc2)CC1	–	–	–	–	·
CCCOC(=O)C1=C(C)NC2=C(C(=O)CCC2)C1c1cccc2ccccc12 (stereo not given)	·	·	·	–	·
COc1ccc(S(=O)(=O)Nc2ccccc2C(=O)NCc2ccco2)cc1	–	–	–	+	–
COc1ccc(C2C(C(C)=O)=C(C)N=c3s/c(=C\c4ccco4)c(=O)n32)c(OC)c1 (stereo not given)	–	–	–	+	–
O=c1[nH]c2cc3c(cc2cc1CN(Cc1ccccc1)Cc1nnnn1Cc1ccco1)OCCO3	–	–	–	–	·
COc1ccc(C(=O)N2CCCCC2)cc1S(=O)(=O)Nc1cccc(Br)c1	·	·	·	–	·
CCOC(=O)c1sc(NC(=O)CSc2nc(C)cc(C)n2)c(C#N)c1C	–	–	·	·	·
CCOC(=O)C1CCN(S(=O)(=O)c2ccc3c4c(cccc24)C(=O)N3)CC1	–	–	–	+	–
SMILES	sEH activator	sEH inhibitor	AP ELISA ortho	BAP1 inh	BAP1 inh conf
COc1ccc(-c2cc(C(F)(F)F)n3nc(C(=O)NCc4ccco4)cc3n2)cc1	·	·	–	+	–
CC(C)CCOC(=O)c1ccc(NC(=O)c2ccc([N+](=O)[O-])cc2)cc1	·	·	·	–	·
O=C(COc1ccc(Cl)cc1)Nc1nnc(-c2ccc3c(c2)CCCC3)o1	–	–	–	+	–
COc1ccccc1N1CCN(S(=O)(=O)c2ccc3c4c(cccc24)C(=O)N3)CC1	·	·	–	–	·
COc1ccc(-n2ncc3c(N4CCC(C)CC4)ncnc32)cc1	·	·	–	–	·
CCOC(=O)c1ccc(OCC(=O)c2ccc(O)cc2O)cc1	–	–	–	+	–
Clc1ccccc1OCCn1ccnc1	–	–	–	–	·
Cc1ccc(-c2cc(C(F)(F)F)n3ncc(C(=O)NCc4ccco4)c3n2)cc1	–	–	–	+	?
CCOC(=O)c1c(NC(=O)c2ccc(C(=O)c3ccccc3)cc2)sc2c1CCCC2	·	·	·	–	·
CCOc1ccccc1NC(=O)COc1cc(C)ccc1C(C)(C)C	·	·	·	–	·
COc1ccc(N(CC(=O)Nc2ccc(F)c(Cl)c2)S(=O)(=O)c2c(C)noc2C)cc1	–	–	–	+	–
NC(=O)c1ccccc1N/C=C/C(=O)c1ccco1	–	–	–	+	–
CCOC(=O)c1c(C)[nH]c2c1cc(O)c1ccccc12	–	–	·	·	·
